Experimental data as given in ChEMBL document CHEMBL1145471, “Small molecule regulators of autophagy identified by an image-based high-throughput screen” (Proc Natl Acad Sci U S A, 2007).
Calls of active or inactive are those of the source. The calls are words filed in the database; no cut-off is given here.

What was measured:
[1] = test system: H4; assay: Increase in light chain 3-GFP+ autophagosome vesicle number per cell in human H4 cells at 3.4 uM after 24 hrs by high throughput fluorescence microscopy relative to control; format: functional
In short: (§1)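 H4 cells stably expressing LC3-GFP, seeded in 96-well plates and exposed to compound for 24 h; fixed in 4% paraformaldehyde, nuclei stained with 3 μg/ml DAPI. Automated fluorescence microscopy scored number, size and intensity of LC3-GFP spots; values expressed relative to DMSO-treated wells, rapamycin positive control. Triplicate wells, mean ± SD; experiments repeated three times.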

[2] = test system: H4; assay: Increase in FYVE-RFP+ vesicle intensity per cell in human H4 cells after 2 hrs relative to control; format: functional; parameters: concentration or dose not given beside the values
In short: (§2)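 H4 cells stably expressing FYVE-RFP (H4-FYVE), grown in DMEM with 10% FBS, penicillin/streptomycin and 2 mM L-glutamine at 37°C, 5% CO2, seeded in 96-well plates and exposed to compound. Fixed in 4% paraformaldehyde, nuclei stained with 3 μg/ml DAPI, FYVE-RFP+ vesicles quantified by high-throughput fluorescence microscopy against DMSO control. Triplicate wells, mean ± SD.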

[3] = test system: H4; assay: Increase in long-lived protein degradation in human H4 cells after 4 hrs relative to control; format: functional; parameters: concentration or dose not given beside the values
[4] = test system: H4; assay: Increase in FYVE-RFP+ vesicle intensity per cell in human H4 cells after 8 hrs relative to control; format: functional; parameters: concentration or dose not given beside the values; in short: as §2
[5] = test system: H4; assay: Induction of light chain 3-GFP level in human H4 cells at 3.4 uM after 24 hrs by high throughput fluorescence microscopy relative to control; format: functional
In short: (§3)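 H4 cells stably expressing LC3-GFP, kept in DMEM/10% FBS at 37°C, 5% CO2, were seeded in 96-well plates and exposed to compound for 24 h. Cells were then fixed in 4% paraformaldehyde and stained with 3 μg/ml DAPI. Automated fluorescence microscopy scored the number, size and intensity of LC3-GFP spots. Values are percent of DMSO wells, in triplicate, mean ± SD. Rapamycin served as positive control.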

[6] = test system: H4; assay: Increase in light chain 3-GFP+ autophagosome vesicle intensity per cell in human H4 cells at 3.4 uM after 24 hrs by high throughput fluorescence microscopy relative to control; format: functional; in short: as §1
[7] = test system: H4; assay: Increase in FYVE-RFP+ vesicle intensity per cell in human H4 cells after 4 hrs relative to control; format: functional; parameters: concentration or dose not given beside the values; in short: as §2
[8] = test system: H4; assay: Increase in long-lived protein degradation in human H4 cells after 24 hrs relative to control; format: functional; parameters: concentration or dose not given beside the values
[9] = test system: H4; assay: Increase in long-lived protein degradation in human H4 cells after 2 hrs relative to control; format: functional; parameters: concentration or dose not given beside the values
[10] = test system: H4; assay: Increase in light chain 3-GFP+ autophagosome vesicle area per cell in human H4 cells at 3.4 uM after 24 hrs by high throughput fluorescence microscopy relative to control; format: functional; in short: as §1
[11] = test system: H4; assay: Increase in long-lived protein degradation in human H4 cells after 1 hr relative to control; format: functional; parameters: concentration or dose not given beside the values
[12] = test system: H4; assay: Decrease in FYVE-RFP+ vesicle intensity per cell in human H4 cells after 2 hrs relative to control; format: functional; parameters: concentration or dose not given beside the values; in short: as §2
[13] = test system: H4; assay: Increase in light chain 3-GFP+ autophagosome vesicle number per cell in human H4 cells at 3.6 uM after 24 hrs by high throughput fluorescence microscopy relative to control; format: functional
In short: (§4)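 H4 cells stably expressing LC3-GFP were grown in DMEM with 10% FBS and 2 mM L-glutamine at 37°C, 5% CO2. They were exposed to each compound for 24 h, with DMSO as negative and rapamycin as positive control. Cells were then fixed in 4% paraformaldehyde and stained with 3 μg/ml DAPI. High-throughput fluorescence imaging scored LC3-GFP spot number, size and intensity, expressed relative to DMSO. Mean ± SD of triplicates; experiments repeated three times.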

[14] = test system: H4; assay: Decrease in FYVE-RFP+ vesicle intensity per cell in human H4 cells after 4 hrs relative to control; format: functional; parameters: concentration or dose not given beside the values; in short: as §2
[15] = test system: H4; assay: Induction of light chain 3-GFP level in human H4 cells at 3.6 uM after 24 hrs by high throughput fluorescence microscopy relative to control; format: functional
In short: (§5)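 H4 cells stably expressing LC3-GFP, grown in DMEM with 10% FBS, penicillin/streptomycin and 2 mM L-glutamine at 37°C, 5% CO2. Cells were seeded in 96-well plates and exposed to library compounds at 3–12 μM for 24 h, then fixed in 4% paraformaldehyde and stained with 3 μg/ml DAPI. LC3-GFP spot number, size and intensity were measured by high-throughput fluorescence microscopy and expressed relative to DMSO. Triplicates, mean ± SD.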

[16] = test system: H4; assay: Decrease in FYVE-RFP+ vesicle intensity per cell in human H4 cells after 8 hrs relative to control; format: functional; parameters: concentration or dose not given beside the values; in short: as §2
[17] = test system: H4; assay: Increase in light chain 3-GFP+ autophagosome vesicle area per cell in human H4 cells at 3.6 uM after 24 hrs by high throughput fluorescence microscopy relative to control; format: functional
In short: (§6)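 H4 cells stably expressing LC3-GFP, seeded in 96-well plates and exposed to compound for 24 h; screening concentrations were 3–12 μM, with rapamycin 0.22 μM and bafilomycin A1 0.40 μM. Cells fixed in 4% paraformaldehyde and stained with 3 μg/ml DAPI. Number, size and intensity of LC3-GFP spots measured by high-throughput fluorescence microscopy and expressed as percent of DMSO-treated wells. Rapamycin was the positive control. Triplicate wells, mean ± SD; experiments repeated three times.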

[18] = test system: H4; assay: Increase in light chain 3-GFP+ autophagosome vesicle intensity per cell in human H4 cells at 3.6 uM after 24 hrs by high throughput fluorescence microscopy relative to control; format: functional; in short: as §6
[19] = test system: H4; assay: Increase in light chain 3-GFP+ autophagosome vesicle area per cell in human H4 cells at 5.9 uM after 24 hrs by high throughput fluorescence microscopy relative to control; format: functional; in short: as §6
[20] = test system: H4; assay: Increase in light chain 3-GFP+ autophagosome vesicle intensity per cell in human H4 cells at 5.9 uM after 24 hrs by high throughput fluorescence microscopy relative to control; format: functional; in short: as §4
[21] = test system: H4; assay: Increase in light chain 3-GFP+ autophagosome vesicle number per cell in human H4 cells at 5.9 uM after 24 hrs by high throughput fluorescence microscopy relative to control; format: functional; in short: as §4
[22] = test system: H4; assay: Induction of light chain 3-GFP level in human H4 cells at 5.9 uM after 24 hrs by high throughput fluorescence microscopy relative to control; format: functional; in short: as §5
[23] = test system: H4; assay: Increase in light chain 3-GFP+ autophagosome vesicle area per cell in human H4 cells at 7.7 uM after 24 hrs by high throughput fluorescence microscopy relative to control; format: functional; in short: as §1
[24] = test system: H4; assay: Effect on FYVE-RFP+ vesicle intensity per cell in human H4 cells after 8 hrs relative to control; format: functional; parameters: concentration or dose not given beside the values; in short: as §2
[25] = test system: H4; assay: Induction of light chain 3-GFP level in human H4 cells at 7.7 uM after 24 hrs by high throughput fluorescence microscopy relative to control; format: functional; in short: as §3
[26] = test system: H4; assay: Effect on FYVE-RFP+ vesicle intensity per cell in human H4 cells after 2 hrs relative to control; format: functional; parameters: concentration or dose not given beside the values; in short: as §2
[27] = test system: H4; assay: Increase in light chain 3-GFP+ autophagosome vesicle number per cell in human H4 cells at 7.7 uM after 24 hrs by high throughput fluorescence microscopy relative to control; format: functional; in short: as §3
[28] = test system: H4; assay: Increase in light chain 3-GFP+ autophagosome vesicle intensity per cell in human H4 cells at 7.7 uM after 24 hrs by high throughput fluorescence microscopy relative to control; format: functional; in short: as §1
[29] = test system: H4; assay: Effect on FYVE-RFP+ vesicle intensity per cell in human H4 cells after 4 hrs relative to control; format: functional; parameters: concentration or dose not given beside the values; in short: as §2
[30] = test system: H4; assay: Induction of light chain 3-GFP level in human H4 cells at 7.0 uM after 24 hrs by high throughput fluorescence microscopy relative to control; format: functional; in short: as §5
[31] = test system: H4; assay: Increase in light chain 3-GFP+ autophagosome vesicle intensity per cell in human H4 cells at 7.0 uM after 24 hrs by high throughput fluorescence microscopy relative to control; format: functional; in short: as §4
[32] = test system: H4; assay: Increase in light chain 3-GFP+ autophagosome vesicle number per cell in human H4 cells at 7.0 uM after 24 hrs by high throughput fluorescence microscopy relative to control; format: functional; in short: as §4
[33] = test system: H4; assay: Increase in light chain 3-GFP+ autophagosome vesicle area per cell in human H4 cells at 7.0 uM after 24 hrs by high throughput fluorescence microscopy relative to control; format: functional; in short: as §6
[34] = molecular target: Serine/threonine-protein kinase mTOR (Homo sapiens, UniProt P42345); assay: Effect on mTOR phosphorylation in human H4 cells at 3.7 uM after 4 hrs; format: cell-based
In short: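 H4 cells exposed to compound for 4 h. Lysates analysed by Western blot with anti-phospho and anti-total mTOR antibodies, with actin as loading control. Rapamycin served as reference.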

[35] = test system: H4; assay: Induction of light chain 3-GFP level in human H4 cells at 3.7 uM after 24 hrs by high throughput fluorescence microscopy relative to control; format: functional; in short: as §5
[36] = test system: H4; assay: Increase in light chain 3-GFP+ autophagosome vesicle number per cell in human H4 cells at 3.7 uM after 24 hrs by high throughput fluorescence microscopy relative to control; format: functional; in short: as §4
[37] = test system: H4; assay: Reduction of poly(Q) level in human H4 cells expressing EGFP-Q79-HA after 24 hrs; format: functional, cell-based
In short: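 H4 cells were transiently transfected with an EGFP-Q79-HA expression vector. The medium was replaced 6 h after transfection and compounds were added. Poly(Q) was detected with anti-HA antibody.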

[38] = test system: H4; assay: Increase in light chain 3-GFP+ autophagosome vesicle intensity per cell in human H4 cells at 3.7 uM after 24 hrs by high throughput fluorescence microscopy relative to control; format: functional; in short: as §6
[39] = test system: H4; assay: Increase in ratio of light chain 3 subunit 2 to light chain 3 subunit 1 in human H4 cells at 3.7 uM after 4 hrs by Western blot; format: functional, cell-based
In short: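 H4 cells were treated with each compound for 4 h, then lysed. Lysates were immunoblotted with anti-LC3 antibody, with actin as loading control. LC3II and LC3I bands were compared as an LC3II/LC3I ratio.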

[40] = test system: H4; assay: Increase in light chain 3-GFP+ autophagosome vesicle area per cell in human H4 cells at 3.7 uM after 24 hrs by high throughput fluorescence microscopy relative to control; format: functional; in short: as §6

Structure (SMILES) | Activity [2] [%] | Activity [3] [%] | Activity [4] [%] | Activity [7] [%] | Activity [8] [%] | Activity [9] [%] | Activity [11] [%] | Activity [24] [%] | Activity [26] [%] | Activity [29] [%] | further results
CO[C@@H]1C[C@@H](C[C@H]2CC[C@H](C)[C@H]([C@@H](C)C(=O)O)O2)O[C@]2(O[C@](C)([C@H]3CC[C@@](C)([C@@H]4O[C@@H]([C@H]5O[C@@](O)(CO)[C@H](C)C[C@@H]5C)C[C@@H]4C)O3)C[C@H]2C)[C@@H]1C [NIGERICIN] | 148.43 | 96.9 | 140.54 | 145.4 | 95.98 | 88.14 | 91.75 | – | – | – | Activity [1]: 375.67%; Activity [5]: 106.9%; Activity [6]: 747.88%; Activity [10]: 551.04%
CC[C@@]1([C@@H]2O[C@@H]([C@H]3O[C@@](O)(CO)[C@H](C)C[C@@H]3C)C[C@@H]2C)CC[C@H]([C@]2(C)CC[C@]3(C[C@H](O)[C@@H](C)[C@@H]([C@@H](C)[C@@H](OC)[C@H](C)C(=O)O)O3)O2)O1 [MONENSIN] | – | 109.16 | – | – | 107.54 | 123.64 | 107.28 | – | – | – | Activity [12]: 81.22%; Activity [13]: 312.92%; Activity [14]: 66.44%; Activity [15]: 92.38%; Activity [16]: 59.14%; Activity [17]: 418.31%; Activity [18]: 639.29%
CN(C)C[C@H](O)Cn1c2ccc(Br)cc2c2cc(Br)ccc21 [WISKOSTATIN] | 267.9 | 92.99 | 131.93 | 240.08 | 97.71 | 90.21 | 68.51 | – | – | – | Activity [19]: 1226.54%; Activity [20]: 2401.38%; Activity [21]: 789.24%; Activity [22]: 96.96%
CN1CCN(C2=Nc3cc(Cl)ccc3Nc3ccccc32)CC1 [CLOZAPINE] | – | 11.93 | – | – | 119.5 | 125.71 | 115.64 | 78.38 | 64.04 | 74.79 | Activity [23]: 275.5%; Activity [25]: 139.18%; Activity [27]: 216.53%; Activity [28]: 350.13%
COC(=O)C1=C(C)NC(C)=C([N+](=O)[O-])C1c1ccccc1C(F)(F)F (centres undefined) | – | 115.35 | – | – | 102.15 | 115.5 | 104.43 | 79.7 | 110.18 | 57.79 | Activity [30]: 134.45%; Activity [31]: 181.32%; Activity [32]: 146.82%; Activity [33]: 165.46%
CCCCc1oc2ccccc2c1C(=O)c1cc(I)c(OCCN(CC)CC)c(I)c1 [AMIODARONE] | – | 110.75 | – | – | 116.73 | 122.42 | 101.32 | 83.45 | 92.5 | 89.23 | Activity [34]: inactive; Activity [35]: 138.5%; Activity [36]: 189.25%; Activity [37]: Dose-dependent effect; Activity [38]: 327.25%; Activity [39]: Active; Activity [40]: 236.64%
